Measured values published in ChEMBL document CHEMBL1134287, “Design and pharmacological activity of phosphinic acid based NAALADase inhibitors” (J Med Chem, 2001).
pIC50: −log10 of the molar value.

Target: Glutamate carboxypeptidase 2 (Rattus norvegicus, UniProt P70627)
Assay: Inhibitory concentration against rat brain NAALADase (Folate hydrolase)
Method in brief: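 IC50 values were determined by a method described elsewhere, from two to four independent determinations each. The values refer to racemic material.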

Glutamate carboxypeptidase 2, sequence (P70627 whole entry): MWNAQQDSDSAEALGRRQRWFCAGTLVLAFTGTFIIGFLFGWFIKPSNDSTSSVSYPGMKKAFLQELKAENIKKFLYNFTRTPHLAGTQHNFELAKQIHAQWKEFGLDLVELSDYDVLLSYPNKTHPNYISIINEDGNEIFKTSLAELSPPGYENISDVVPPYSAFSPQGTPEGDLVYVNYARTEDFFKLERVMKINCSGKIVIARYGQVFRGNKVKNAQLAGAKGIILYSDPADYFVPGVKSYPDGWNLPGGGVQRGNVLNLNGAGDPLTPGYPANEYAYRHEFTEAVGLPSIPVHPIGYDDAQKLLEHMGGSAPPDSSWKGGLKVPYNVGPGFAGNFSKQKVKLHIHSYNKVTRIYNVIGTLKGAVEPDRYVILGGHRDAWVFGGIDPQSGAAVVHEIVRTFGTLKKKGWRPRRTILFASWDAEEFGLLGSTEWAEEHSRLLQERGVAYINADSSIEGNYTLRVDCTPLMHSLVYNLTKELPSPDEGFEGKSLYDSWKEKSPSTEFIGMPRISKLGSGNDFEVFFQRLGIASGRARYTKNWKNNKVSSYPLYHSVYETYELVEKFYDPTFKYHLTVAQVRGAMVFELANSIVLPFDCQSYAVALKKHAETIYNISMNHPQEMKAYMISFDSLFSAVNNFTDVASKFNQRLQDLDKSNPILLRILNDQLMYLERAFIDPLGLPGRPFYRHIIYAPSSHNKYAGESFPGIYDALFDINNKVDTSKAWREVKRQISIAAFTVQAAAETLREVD

| Compound | pIC50 |
| --- | --- |
| O=C(O)CCC(CP(=O)(O)CCc1ccccc1)C(=O)O (stereo not given) | 6.83 |
| CC(CP(=O)(O)CC(CCC(=O)O)C(=O)O)C(=O)O (stereo not given) | 8.82 |
| CCCP(=O)(O)CC(CCC(=O)O)C(=O)O (stereo not given) | 6.44 |
| O=C(O)CCC(CP(=O)(O)CC(CCC(=O)O)C(=O)O)C(=O)O (stereo not given) | 9.30 |
| O=C(O)C(CCc1ccccc1)CP(=O)(O)O (stereo not given) | 6.70 |
| O=C(O)CCC(CP(=O)(O)CNCc1ccccc1)C(=O)O (stereo not given) | 7.23 |
| Nc1cccc(CP(=O)(O)CC(CCC(=O)O)C(=O)O)c1 (stereo not given) | 6.84 |
| O=C(O)CCC(CP(=O)(O)Cc1cc(C(F)(F)F)cc(C(F)(F)F)c1)C(=O)O (stereo not given) | 7.26 |
| O=C(O)CCC(CP(=O)(O)Cc1ccccc1F)C(=O)O (stereo not given) | 6.81 |
| COc1ccc(NCP(=O)(O)CC(CCC(=O)O)C(=O)O)cc1 (stereo not given) | 8.52 |
| O=C(O)CC(CP(=O)(O)O)C(=O)O (stereo not given) | 5.66 |
| N#CCCC(CP(=O)(O)O)C(=O)O (stereo not given) | 6.47 |
| CC(CP(=O)(O)CC(CCC(=O)O)C(=O)O)C(=O)OCc1ccccc1 (stereo not given) | 7.02 |
| O=C(O)CCC(CP(=O)(O)C(O)c1cccc(F)c1)C(=O)O (stereo not given) | 7.80 |
| O=C(O)CCC(CP(=O)(O)c1ccccc1)C(=O)O (stereo not given) | 5.53 |
| O=C(O)CCC(CP(=O)(O)Cc1ccccc1)C(=O)O (stereo not given) | 7.28 |
| O=C(O)CCC(CP(=O)(O)Cc1cc(F)cc(F)c1)C(=O)O (stereo not given) | 7.31 |
| O=C(O)CCC(CP(=O)(O)Cc1c(F)c(F)c(F)c(F)c1F)C(=O)O (stereo not given) | 7.09 |
| Cc1ccc(CP(=O)(O)CC(CCC(=O)O)C(=O)O)cc1 (stereo not given) | 7.17 |
| O=C(O)CCCC(CP(=O)(O)O)C(=O)O (stereo not given) | 6.73 |
| O=C(O)CCC(CP(=O)(O)C(O)c1ccncc1)C(=O)O (stereo not given) | 8.00 |
| O=C(O)C(CCC1N=NN=N1)CP(=O)(O)O (stereo not given) | 6.76 |
| O=C(O)C(Cc1cccc(O)c1)CP(=O)(O)O (stereo not given) | 6.29 |
| O=C(O)C(Cc1ccccc1)CP(=O)(O)O (stereo not given) | 6.26 |
| O=C(O)CCC(CP(=O)(O)CC(Cc1ccccc1)C(=O)O)C(=O)O (stereo not given) | 8.70 |
